Laboratory results: ChEMBL document CHEMBL5131562, “1,3-Dioxane-Linked Novel Bacterial Topoisomerase Inhibitors: Expanding Structural Diversity and the Antibacterial Spectrum” (ACS Med Chem Lett, 2022)
Values after ≈ are worked out from the molar mass of the structure shown.

What was measured:
[1] = target: Voltage-gated inwardly rectifying potassium channel KCNH2 (Homo sapiens, UniProt Q12809); experiment: Inhibition of hERG cardiac ion channel; format: toxicity
In short: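 hERG channel inhibition was run by a contract lab. […] Determinations were made in duplicate or triplicate (n = 2 or 3).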

[2] = test system: Staphylococcus aureus; experiment: Antibacterial activity against cystic fibrosis isolate Staphylococcus aureus by CLSI method; format: functional
[3] = test system: Staphylococcus aureus; experiment: Antibacterial activity against Staphylococcus aureus ATCC 29213 by CLSI method; format: functional
[4] = test system: Staphylococcus aureus; experiment: Antibacterial activity against methicillin-resistant Staphylococcus aureus USA300 by CLSI method; format: functional
[5] = test system: Staphylococcus aureus; experiment: Antibacterial activity against Staphylococcus aureus 3527 by CLSI method; format: functional
[6] = test system: Staphylococcus aureus; experiment: Antibacterial activity against Staphylococcus aureus harbouring GyrA D83N mutant by CLSI method; format: functional
[7] = target: DNA gyrase (Staphylococcus aureus, UniProt P0A0K8+P20831); experiment: Inhibition of Staphylococcus aureus DNA gyrase supercoiling activity incubated for 25 min by ethidium bromide/bromophenol blue staining based agarose gel electrophoresis analysis; format: protein-complex assay
[8] = target: Topoisomerase IV (Staphylococcus aureus, UniProt P0C1S7+P0C1U9); experiment: Inhibition of Staphylococcus aureus DNA topoisomerase 4 decatenation activity using kDNA as substrate incubated for 10 to 20 min by ethidium bromide/bromophenol blue staining based agarose gel electrophoresis analysis; format: protein-complex assay
[9] = test system: Staphylococcus aureus; experiment: Selectivity ratio of IC50 for inhibition of Staphylococcus aureus DNA topoisomerase 4 decatenation activity to IC50 for inhibition of Staphylococcus aureus DNA gyrase supercoiling activity
[10] = test system: Neisseria gonorrhoeae; experiment: Antimicrobial activity against Neisseria gonorrhoeae G strain harbouring type 2 topoisomerase GyrA S91F and ParE G410V mutant incubated for 20 to 24 hrs by CLSI protocol based broth microdilution method; format: functional; conditions: time 20-24 hrs
[11] = test system: Neisseria gonorrhoeae; experiment: Antimicrobial activity against wild type Neisseria gonorrhoeae ATCC 49226 incubated for 20 to 24 hrs by CLSI protocol based broth microdilution method; format: functional; conditions: time 20-24 hrs
[12] = test system: Neisseria gonorrhoeae; experiment: Antimicrobial activity against wild type Neisseria gonorrhoeae F strain incubated for 20 to 24 hrs by CLSI protocol based broth microdilution method; format: functional; conditions: time 20-24 hrs
[13] = test system: Neisseria gonorrhoeae; experiment: Antimicrobial activity against Neisseria gonorrhoeae K strain harbouring type 2 topoisomerase GyrA S91F, D95N and ParC S87R, S88P mutant incubated for 20 to 24 hrs by CLSI protocol based broth microdilution method; format: functional; conditions: time 20-24 hrs
[14] = test system: Neisseria gonorrhoeae; experiment: Antimicrobial activity against wild type Neisseria gonorrhoeae O strain incubated for 20 to 24 hrs by CLSI protocol based broth microdilution method; format: functional; conditions: time 20-24 hrs
[15] = test system: Neisseria gonorrhoeae; experiment: Antimicrobial activity against wild type Neisseria gonorrhoeae P strain incubated for 20 to 24 hrs by CLSI protocol based broth microdilution method; format: functional; conditions: time 20-24 hrs
[16] = test system: Neisseria gonorrhoeae; experiment: Antimicrobial activity against wild type Neisseria gonorrhoeae V strain harbouring type 2 topoisomerase GyrA S91F, D95G and ParC S87R mutant incubated for 20 to 24 hrs by CLSI protocol based broth microdilution method; format: functional; conditions: time 20-24 hrs
[17] = test system: Neisseria gonorrhoeae; experiment: Antimicrobial activity against wild type Neisseria gonorrhoeae Y strain harbouring type 2 topoisomerase GyrA S91F, D95G and ParC S87R mutant incubated for 20 to 24 hrs by CLSI protocol based broth microdilution method; format: functional; conditions: time 20-24 hrs
[18] = Metabolic stability in mouse liver microsomes assessed as half life; format: ADME, Microsome
[19] = Cytotoxicity activity against human K562 cells assessed as inhibition of cellular growth; format: toxicity, cell-based
In short: (§1)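 Human K562 leukemia cells were tested alongside K/VP.5, an etoposide-resistant clonal subline derived from them that has reduced levels of human topoisomerase IIα. Cell growth inhibition was expressed as an IC50.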

[20] = Cytotoxicity activity against human K/VP.5 cells assessed as inhibition of cellular growth; format: toxicity, cell-based; in short: as §1

| SMILES | IC50 [1] [µM] | MIC [2] [µg/mL] | MIC [3] [µg/mL] | MIC [4] [µg/mL] | MIC [5] [µg/mL] | MIC [6] [µg/mL] | IC50 [7] [µM] | IC50 [8] [µM] | Ratio IC50 [9] | MIC [10] [µg/mL] | MIC [11] [µg/mL] | MIC [12] [µg/mL] | MIC [13] [µg/mL] | MIC [14] [µg/mL] | MIC [15] [µg/mL] | MIC [16] [µg/mL] | MIC [17] [µg/mL] | half-life [18] [min] | IC50 [19] [µM] | IC50 [20] [µM] |
| --- | --- | --- | --- | --- | --- | --- | --- | --- | --- | --- | --- | --- | --- | --- | --- | --- | --- | --- | --- | --- |
| O=c1ccc2ncc(F)c3c2n1CC3C[C@H]1OC[C@H](NCc2ccc3c(c2)OCCO3)CO1 (stereo partly specified) | 100 | 0.25 (≈ 0.551 µM) | 0.125 (≈ 0.276 µM) | 0.125 (≈ 0.276 µM) | 0.25 (≈ 0.551 µM) | 2 (≈ 4.41 µM) | 0.047 | 0.54 | 11 | 4 (≈ 8.82 µM) | 0.25 (≈ 0.551 µM) | 0.12 (≈ 0.265 µM) | 1 (≈ 2.21 µM) | 2 (≈ 4.41 µM) | 2 (≈ 4.41 µM) | ≤ 0.03 | ≤ 0.03 | 13.9 | 34.8 | 39.2 |
| O=C1COc2ccc(CN[C@H]3CO[C@H](CC4Cn5c(=O)ccc6ncc(F)c4c65)OC3)nc2N1 (stereo partly specified) | 97 | 2 (≈ 4.28 µM) | 2 (≈ 4.28 µM) | 1 (≈ 2.14 µM) | 2 (≈ 4.28 µM) | 8 (≈ 17.1 µM) | 4.2 | 1.4 | 0.33 | 2 (≈ 4.28 µM) | 1 (≈ 2.14 µM) | 0.12 (≈ 0.257 µM) | 1 (≈ 2.14 µM) | 1 (≈ 2.14 µM) | 2 (≈ 4.28 µM) | 0.5 (≈ 1.07 µM) | 1 (≈ 2.14 µM) | 66.3 | > 200 | > 200 |
| O=c1ccc2ncc(F)c3c2n1CC3C[C@H]1OC[C@H](NCc2cc3c(cn2)OCCC3)CO1 (stereo partly specified) | 125 | 0.5 (≈ 1.11 µM) | 0.25 (≈ 0.553 µM) | 1 (≈ 2.21 µM) | 1 (≈ 2.21 µM) | 8 (≈ 17.7 µM) | 2.1 | 1.6 | 0.76 | 8 (≈ 17.7 µM) | 2 (≈ 4.42 µM) | 0.12 (≈ 0.265 µM) | 1 (≈ 2.21 µM) | 2 (≈ 4.42 µM) | 2 (≈ 4.42 µM) | ≤ 0.03 | 0.25 (≈ 0.553 µM) | 18.3 | 268 | 187 |
| O=c1ccc2ncc(=O)n3c2n1CC3CN1CCC(NCc2cc3c(cn2)OCCC3)CC1 (racemic) |  | 0.25 (≈ 0.557 µM) | 0.25 (≈ 0.557 µM) | 0.25 (≈ 0.557 µM) | 0.25 (≈ 0.557 µM) | 8 (≈ 17.8 µM) |  |  |  |  |  |  |  |  |  |  |  |  |  |  |
| COc1ccc2ncc(F)c(C[C@H](O)[C@H]3OC[C@H](NCc4cc5c(nn4)OCCO5)CO3)c2n1 |  |  |  |  |  |  |  |  |  | > 32 | 32 (≈ 67.6 µM) | 8 (≈ 16.9 µM) | > 32 | 32 (≈ 67.6 µM) | 32 (≈ 67.6 µM) | 8 (≈ 16.9 µM) | 16 (≈ 33.8 µM) |  |  |  |
| CO/N=C(\C(=O)N[C@@H]1C(=O)N2C(C(=O)O)=C(CSc3nc(=O)c(O)nn3C)CS[C@H]12)c1csc(N)n1 [CEFTRIAXONE] |  |  |  |  |  |  |  |  |  | ≤ 0.001 | 0.004 (≈ 0.00721 µM) | ≤ 0.001 | 0.008 (≈ 0.0144 µM) | 0.004 (≈ 0.00721 µM) | ≤ 0.001 | 0.002 (≈ 0.00361 µM) | 1 (≈ 1.8 µM) |  |  |  |
| COc1ccc2ncc(F)c(C[C@H](O)[C@H]3OC[C@H](NCc4ccc5c(c4)OCCO5)CO3)c2n1 |  |  |  |  |  |  |  |  |  | 0.5 (≈ 1.06 µM) | ≤ 0.03 | ≤ 0.03 | ≤ 0.03 | ≤ 0.03 | ≤ 0.03 | ≤ 0.03 | ≤ 0.03 |  |  |  |
| O=C1CSc2ccc(CN[C@H]3CO[C@H](CC4Cn5c(=O)ccc6ncc(F)c4c65)OC3)nc2N1 (stereo partly specified) | 55 | 1 (≈ 2.07 µM) | 1 (≈ 2.07 µM) | 1 (≈ 2.07 µM) | 1 (≈ 2.07 µM) | 8 (≈ 16.5 µM) | 1.4 | 2.1 | 1.5 |  |  |  |  |  |  |  |  | 36.4 | 81.7 | 128 |
